Shown are actives, neighbours in structure and some others; about 0.99% of the full set was active somewhere.
TLR4-MyD88 BLA: TLR4-MyD88 interaction inhibition in cells; inhibition, % at 8.4 µM; HeLa CL3-4 TLR4/MyD88 BLA complementation, FRET ratio; AID 861; 200,000 compounds, 0.18% hits; in the data active = inhibition above about 25%
NOD2 RIPK2 PPI: blocks binding of human NOD2 to RIPK2; inhibition, % at 4.98 µM; CHO BLA complementation NOD2-RIPK2, CCF4 ratio; 360,000 compounds, 0.38% hits; in the data active = inhibition above about 21%
SKN-1 block: blocks SKN-1 activity in C. elegans; inhibition, % at 21.8 µM; C. elegans VP596 Pgst-4::GFP/RFP ratio, acrylamide-induced, 24 h; 360,000 compounds, 0.49% hits;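 active = interference check ratio from 0.5 to 1.5 plus GFP to RFP signal ratio inhibition reaching or exceeding a fixed threshold, cut at about 30% in these data, passing the limit was not always enough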
MT1-MMP act inh: blocks activation of human MT1-MMP; P50281; HT1080 RFP-PRO-GFP cells, GFP/RFP ratio fluorescence, overnight; percent of plate control window, DMSO zero; GFP/RFP ratio change, % at 20 µM; 360,000 compounds, 0.061% hits; AID 651647;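 active = GFP/RFP ratio change of at least 30% with cell ATP level not reduced by more than half and red fluorescence within 50% of control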
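Test system: HT1080 cells expressing an RFP-PRO-GFP fluorescent reporter construct / Compound dosing: single-point 20 µM compound, 1% DMSO / Schedule: cells overnight before dosing, compound overnight, 37 °C, 5% CO2 / Evaluation: GFP/RFP fluorescence ratio / Control set: DMSO and RFP-L50D-GFP cell wells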
TLR9-MyD88 block: blocks human TLR9 binding to MyD88 | Q9NR96+Q99836 | CHO BLA complementation TLR9-MyD88, CCF4 FRET ratio | inhibition, % at 4.98 µM | 340,000 compounds, 0.21% hits;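 active = inhibition above the mean over all tested compounds plus 3 SD, cut at about 21% in these data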
TLR9-MyD88 cf: TLR9-MyD88 interaction inhibition, confirmation. shares compounds with TLR9-MyD88 block. CHO TLR9/MyD88 BLA complementation, CCF4 FRET ratio. inhibition, % at 4.98 µM. 680 compounds, 51% hits. AID 540250;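 active = mean inhibition across three repeats above about 21% taken from the earlier screen, limit read from the data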;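 also: blue over green emission ratio reports constitutive TLR9 MyD88 association via BLA complementation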
Target sequence (Q9NR96 whole entry, looked up): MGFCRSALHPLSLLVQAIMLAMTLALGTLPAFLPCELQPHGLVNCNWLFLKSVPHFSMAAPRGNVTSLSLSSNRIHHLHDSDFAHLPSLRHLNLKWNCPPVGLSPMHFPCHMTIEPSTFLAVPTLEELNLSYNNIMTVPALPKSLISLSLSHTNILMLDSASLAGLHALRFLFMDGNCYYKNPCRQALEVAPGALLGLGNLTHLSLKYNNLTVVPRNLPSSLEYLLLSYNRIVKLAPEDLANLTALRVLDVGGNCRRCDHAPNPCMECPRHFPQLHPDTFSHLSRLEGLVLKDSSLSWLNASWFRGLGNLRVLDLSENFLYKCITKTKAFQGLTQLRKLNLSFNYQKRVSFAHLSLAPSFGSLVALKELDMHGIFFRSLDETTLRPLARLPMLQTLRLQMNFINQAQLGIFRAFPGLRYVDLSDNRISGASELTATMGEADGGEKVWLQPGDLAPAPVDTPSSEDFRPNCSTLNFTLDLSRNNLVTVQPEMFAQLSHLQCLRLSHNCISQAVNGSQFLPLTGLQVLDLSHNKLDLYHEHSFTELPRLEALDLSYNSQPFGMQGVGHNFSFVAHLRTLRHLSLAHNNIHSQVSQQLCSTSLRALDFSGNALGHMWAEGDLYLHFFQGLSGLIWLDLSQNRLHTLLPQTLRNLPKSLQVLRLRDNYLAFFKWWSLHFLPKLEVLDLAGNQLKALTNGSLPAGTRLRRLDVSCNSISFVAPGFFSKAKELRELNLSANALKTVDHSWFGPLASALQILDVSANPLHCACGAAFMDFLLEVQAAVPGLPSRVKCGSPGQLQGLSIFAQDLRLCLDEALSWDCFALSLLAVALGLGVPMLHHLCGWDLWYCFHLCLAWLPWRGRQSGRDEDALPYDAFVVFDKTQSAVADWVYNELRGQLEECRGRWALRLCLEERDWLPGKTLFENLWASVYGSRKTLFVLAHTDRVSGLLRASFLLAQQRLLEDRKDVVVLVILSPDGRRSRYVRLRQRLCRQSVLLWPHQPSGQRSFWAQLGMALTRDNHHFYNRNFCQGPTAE
BLA counter-1: beta-lactamase reporter inhibition, counter-screen artifact; shares compounds with TLR9-MyD88 block; CHO-BLA cells, CCF4 FRET ratio, BLA reporter; inhibition, % at 4.98 µM; 680 compounds, 7% hits; AID 540251;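 active = mean inhibition above a 50% cutoff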;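 also: counterscreen of TLR9-MyD88 hits on CMV-driven BLA in CHO-K1 cells; higher means less blue over green ratio so more BLA blockade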
TLR9 CHO tox: counter-screen for TLR9-MyD88 inhibitors: cytotoxicity in CHO cells | shares compounds with TLR9-MyD88 block | luminescence | inhibition, % at 4.98 µM | 680 compounds, 39% hits | AID 588336; in the data active = inhibition above about 11%
NOD2-RIPK2 conf: NOD2-RIPK2 interaction inhibition confirmed. CHO cells, NOD2-RIPK2 BLA complementation, CCF4 FRET. shares compounds with NOD2 RIPK2 PPI. 1,200 compounds, 70% hits. AID 624370. inhibition, % at 4.98 µM;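 active = mean inhibition across replicates above a set limit taken from the earlier primary screen, cut at about 21% in these data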
BLA counter-2: NOD2-RIPK2 counterscreen BLA reporter activity | 1,200 compounds, 57% hits | AID 624371 | CHO BLA reporter, CCF4 FRET ratio | shares compounds with NOD2 RIPK2 PPI | inhibition, % at 4.98 µM;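 active = mean inhibition above the low-control mean inhibition plus three low-control SD, cut at about 11% in these data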
Large screens that a line does not name were inactive (follow-up assays come after a bar, where shown).

COc1ccc(C[C@H]2NC[C@H](O)[C@H]2OC(C)=O)cc1	NOD2 RIPK2 PPI 26 (no result: TLR4-MyD88 BLA) | NOD2-RIPK2 conf 29 | BLA counter-2 inactive
N[C@@H](Cc1ccccc1)C(=O)N1C[C@H]2C[C@@H](C1)c1cccc(=O)n1C2	none (no result: TLR4-MyD88 BLA)
CC(=O)OCC12CC(OC(=O)CC(C)C)C(C)=CC1OC1C(O)C(OC(C)=O)C2(C)C12CO2 (centres undefined)	NOD2 RIPK2 PPI 23 (no result: TLR4-MyD88 BLA) | NOD2-RIPK2 conf 23 | BLA counter-2 inactive
O=c1[nH]c(=S)n(C2CC2)c(O)c1/C=N/Nc1cccc2ccccc12	none
N#CC1c2ccccc2-n2nncc2CN1Cc1cc(Cl)cc(Cl)c1 (centres undefined)	NOD2 RIPK2 PPI 59 (no result: TLR4-MyD88 BLA) | NOD2-RIPK2 conf 43 | BLA counter-2 inactive
CCOC(=O)[C@]12Cc3cc(C)ccc3[C@H]1N(C)C(=O)c1cc(OC)ccc12	none (no result: TLR4-MyD88 BLA, TLR9-MyD88 block)
COc1ccc(CN2Cc3cnnn3-c3ccccc3C2C#N)cc1 (centres undefined)	NOD2 RIPK2 PPI 45 (no result: TLR4-MyD88 BLA) | NOD2-RIPK2 conf inactive | BLA counter-2 inactive
CCOC(=O)[C@]12Cc3cc(Cl)ccc3[C@H]1N(C)C(=O)c1ccccc12	none (no result: TLR4-MyD88 BLA, TLR9-MyD88 block)
O=C1NC2C(O)C(O)C(O)C(O)C2c2cc3c(c(O)c21)OCO3 (centres undefined)	NOD2 RIPK2 PPI 22 (no result: TLR4-MyD88 BLA) | NOD2-RIPK2 conf 29 | BLA counter-2 inactive
COC(=O)C1=C(C(=O)OC)C2OC1c1cc3ccccc3cc12	NOD2 RIPK2 PPI 88 (no result: TLR4-MyD88 BLA) | NOD2-RIPK2 conf 86 | BLA counter-2 19
CCOC(=O)[C@]12Cc3cc(C)ccc3[C@H]1N(C)C(=O)c1ccccc12	none (no result: TLR4-MyD88 BLA, TLR9-MyD88 block)
CCCCC1(CCC)C(=O)NC(=S)NC1=O	none (no result: TLR4-MyD88 BLA)
CC(C)(C)P(=O)(c1ccncc1)N1CCCC1 (centres undefined)	none
COc1cc(C2c3cc4c(cc3CC3COC(=O)C32)OCO4)cc(OC)c1O (centres undefined)	none (no result: TLR4-MyD88 BLA)
COC(=O)[C@@H]1[C@@H](C(=O)OC)C2(c3ccccc3-c3ccccc32)N(c2ccc(Cl)cc2)N1C#N	NOD2 RIPK2 PPI 71 | NOD2-RIPK2 conf 68 | BLA counter-2 inactive
C[n+]1c(-c2ccccc2)c2cc(N)ccc2c2ccc(N)cc21	NOD2 RIPK2 PPI 28 (no result: TLR4-MyD88 BLA) | NOD2-RIPK2 conf inactive | BLA counter-2 inactive
CCOC(=O)[C@]12Cc3cc(OC)ccc3[C@H]1N(C1CCCCC1)C(=O)c1ccccc12	NOD2 RIPK2 PPI 50 (no result: TLR4-MyD88 BLA, TLR9-MyD88 block) | NOD2-RIPK2 conf 62 | BLA counter-2 inactive
COC(=O)C1=C(c2ccc3ccccc3c2)C[C@@H]2CC[C@H]1N2C	none (no result: TLR4-MyD88 BLA)
C=C1C(=O)OC2CC3(C)OC3C3OC3C3=CC(OC3=O)C12 (centres undefined)	NOD2 RIPK2 PPI 44 (no result: TLR4-MyD88 BLA, TLR9-MyD88 block) | NOD2-RIPK2 conf 67 | BLA counter-2 18
CCOC(=O)[C@]12Cc3cc(Cl)ccc3[C@H]1N(C1CCCCC1)C(=O)c1ccccc12	NOD2 RIPK2 PPI 66 (no result: TLR4-MyD88 BLA, TLR9-MyD88 block) | NOD2-RIPK2 conf 68 | BLA counter-2 inactive
C=C1C(=O)OC2CC3(C)OC3CCC(C)=CC(OC(C)=O)C12 (centres undefined)	none (no result: TLR4-MyD88 BLA)
Cc1cc(N(CCCl)CCCl)ccc1C=Cc1ccncn1	NOD2 RIPK2 PPI 40, SKN-1 block 42, TLR9-MyD88 block 32 (no result: TLR4-MyD88 BLA) | TLR9-MyD88 cf inactive | BLA counter-1 inactive | TLR9 CHO tox inactive | NOD2-RIPK2 conf 26 | BLA counter-2 31
O=C1NC(=O)N(c2cccc(Br)c2)C(=O)/C1=C/c1ccsc1	none
C[C@@H]1CN([C@H](C)CO)C(=O)CCCn2nncc2CO[C@@H]1CN(C)C(=O)Oc1cccc2ccccc12	none (no result: TLR4-MyD88 BLA)
CCCN(CC#CCOc1ccc(OC)cc1)CCC	none
CN1C2CCC1/C(=C/c1ccccn1)C(=O)/C2=C\c1ccccn1	NOD2 RIPK2 PPI 30, TLR9-MyD88 block 24 | TLR9-MyD88 cf inactive | BLA counter-1 inactive | TLR9 CHO tox 99 | NOD2-RIPK2 conf 42 | BLA counter-2 inactive
COc1cc(/C=C/c2nc3ccccc3c(=O)n2-c2cccc(O)c2)ccc1O	NOD2 RIPK2 PPI 21 (no result: TLR4-MyD88 BLA) | NOD2-RIPK2 conf inactive | BLA counter-2 14
CCOC(=O)[C@]12Cc3cc(Cl)ccc3[C@H]1N(C(C)C)C(=O)c1ccccc12	NOD2 RIPK2 PPI 30 (no result: TLR4-MyD88 BLA, TLR9-MyD88 block) | NOD2-RIPK2 conf 67 | BLA counter-2 inactive
O=c1[nH]c2ccccc2n1C1CCN(C(c2cccs2)c2nnnn2-c2ccc3c(c2)OCCO3)CC1 (centres undefined)	none (no result: TLR4-MyD88 BLA, TLR9-MyD88 block)
CC1=C(O)C(=O)C=C2C1=CC=C1C2(C)CCC2(C)C3CC(C)(C(=O)O)CCC3(C)CCC12C (centres undefined)	NOD2 RIPK2 PPI 81, TLR9-MyD88 block 29 (no result: TLR4-MyD88 BLA) | TLR9-MyD88 cf 50 | BLA counter-1 inactive | TLR9 CHO tox 98 | NOD2-RIPK2 conf 81 | BLA counter-2 inactive
COC(=O)C1=CCCN(C)C1	none
CC1CC(C)CC(C)C(O)C(C#N)=CC=CCC(C2CCCC2C(=O)O)OC(=O)CC(O)C(C)C1 (centres undefined)	NOD2 RIPK2 PPI 30 (no result: TLR4-MyD88 BLA) | NOD2-RIPK2 conf 28 | BLA counter-2 inactive
Cc1ccccc1-n1c(/C=C/c2ccccn2)nc2ccccc2c1=O	none (no result: TLR4-MyD88 BLA)
O=C1NC2C(=CC(O)C(O)C2O)c2cc3c(c(O)c21)OCO3 (centres undefined)	NOD2 RIPK2 PPI 30, SKN-1 block 55 (no result: TLR4-MyD88 BLA) | NOD2-RIPK2 conf 27 | BLA counter-2 inactive
C[C@]12CCC3C(CC[C@H]4C[C@H](O)CC[C@]34C)C1C[C@@H](CCCCl)[C@@H]2O (some centres undefined)	none (no result: TLR4-MyD88 BLA, TLR9-MyD88 block)
CCCCCN1C(=O)c2cc(OC)ccc2[C@@]2(C(=O)OCC)Cc3cc(Cl)ccc3[C@@H]12	NOD2 RIPK2 PPI 46 (no result: TLR4-MyD88 BLA, TLR9-MyD88 block) | NOD2-RIPK2 conf 44 | BLA counter-2 inactive
CC(C)C12CN3CCN(CC(C3)/C1=N\O)C2	none
Cc1nc2ccc(Br)cc2c(=O)n1-c1ccc([N+](=O)[O-])c(C(F)(F)F)c1	none (no result: TLR4-MyD88 BLA)

From PubChem
